# Results published in ChEMBL document CHEMBL3286189, “Discovery and SAR studies of a novel class of cytotoxic 1,4-disubstituted piperidines via Ugi reaction” (Eur J Med Chem, 2014).
# Tests used:
# Assay type in all cases: functional
# [1] = Anticancer activity against human BT549 cells
# Summary of the method: (§1)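 Values come from the NCI 60-cell-line human tumour panel, run on a single analog. Cytostatic and cytotoxic responses were read for each cell line across graded molar concentrations of that compound.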
# [2] = tested on: SF-268; experiment: Anticancer activity against human SF268 cells; summary of the method: as §1
# [3] = tested on: T47D; experiment: Anticancer activity against human T47D cells; summary of the method: as §1
# [4] = Anticancer activity against human HCC2998 cells; summary of the method: as §1
# [5] = tested on: HL-60; experiment: Anticancer activity against human HL60 (TB) cells
# Summary of the method: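 Run within the broad NCI-60 human tumour cell line panel screen of the National Cancer Institute.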
# [6] = Anticancer activity against human MOLT4 cells; summary of the method: as §1
# [7] = tested on: HT-29; experiment: Anticancer activity against human HT-29 cells; summary of the method: as §1
# [8] = tested on: NCI-H226; experiment: Anticancer activity against human NCI-H226 cells; summary of the method: as §1
# [9] = Anticancer activity against human HCT15 cells; summary of the method: as §1
# [10] = Anticancer activity against human OVCAR8 cells; summary of the method: as §1
# [11] = Anticancer activity against human LOXIMVI cells; conditions: LOX IMVI; summary of the method: as §1
# [12] = tested on: NCI-H522; experiment: Anticancer activity against human NCI-H522 cells; summary of the method: as §1
# [13] = tested on: U-251; experiment: Anticancer activity against human U251 cells; summary of the method: as §1
# [14] = Anticancer activity against human OVCAR4 cells; summary of the method: as §1
# [15] = tested on: SW-620; experiment: Anticancer activity against human SW620 cells; summary of the method: as §1
# [16] = tested on: CCRF-CEM; experiment: Anticancer activity against human CCRF-CEM cells; summary of the method: as §1
# [17] = tested on: SK-MEL-5; experiment: Anticancer activity against human SK-MEL-5 cells; summary of the method: as §1
# [18] = tested on: NCI-H322M; experiment: Anticancer activity against human NCI-H322M cells; summary of the method: as §1
# [19] = tested on: KM12; experiment: Anticancer activity against human KM12 cells; summary of the method: as §1
# [20] = read-out: pLC50 (the source's name) (converted)
smiles,measurement,setting,value
CC(C)(C)OC(=O)N[C@@H](Cc1ccccc1)C(=O)N(Cc1ccccc1)C1(C(=O)NCc2ccccc2)CCN(Cc2ccccc2)CC1,GI50,[1]; BT-549,2.09 µM
same,CC50,"[1]; BT-549, read-out: pLC50 (the source's name) (converted)",> 100 µM
same,TGI,"[1]; BT-549, read-out: pTGI (converted)",7.94 µM
same,GI50,[2],4.9 µM
same,CC50,[2]; [20],> 100 µM
same,TGI,[2]; read-out: pTGI,> 100 µM
same,GI50,[3],2.88 µM
same,CC50,[3]; [20],> 100 µM
same,TGI,[3]; read-out: pTGI,> 100 µM
same,GI50,[4]; HCC 2998,4.57 µM
same,CC50,"[4]; HCC 2998, read-out: pLC50 (the source's name) (converted)",> 100 µM
same,TGI,"[4]; HCC 2998, read-out: pTGI",> 100 µM
same,GI50,[5],2.51 µM
same,CC50,[5]; [20],> 100 µM
same,TGI,[5]; read-out: pTGI (converted),6.17 µM
same,GI50,[6]; MOLT-4,1.82 µM
same,CC50,"[6]; MOLT-4, read-out: pLC50 (the source's name) (converted)",> 100 µM
same,TGI,"[6]; MOLT-4, read-out: pTGI (converted)",6.31 µM
same,GI50,[7],2.14 µM
same,CC50,[7]; [20],57.5 µM
same,TGI,[7]; read-out: pTGI (converted),6.76 µM
same,GI50,[8],3.24 µM
same,CC50,[8]; [20],> 100 µM
same,TGI,[8]; read-out: pTGI,> 100 µM
same,GI50,[9]; HCT-15,3.16 µM
same,CC50,"[9]; HCT-15, read-out: pLC50 (the source's name) (converted)",> 100 µM
same,TGI,"[9]; HCT-15, read-out: pTGI",> 100 µM
same,GI50,[10]; OVCAR-8,3.47 µM
same,CC50,"[10]; OVCAR-8, read-out: pLC50 (the source's name) (converted)",> 100 µM
same,TGI,"[10]; OVCAR-8, read-out: pTGI",> 100 µM
same,GI50,[11],3.63 µM
same,CC50,[11]; [20],> 100 µM
same,TGI,[11]; read-out: pTGI (converted),21.4 µM
same,GI50,[12],3.98 µM
same,CC50,[12]; [20],> 100 µM
same,TGI,[12]; read-out: pTGI,> 100 µM
same,GI50,[13],3.16 µM
same,CC50,[13]; [20],> 100 µM
same,TGI,[13]; read-out: pTGI,> 100 µM
same,GI50,[14]; OVCAR-4,3.24 µM
same,CC50,"[14]; OVCAR-4, read-out: pLC50 (the source's name) (converted)",> 100 µM
same,TGI,"[14]; OVCAR-4, read-out: pTGI",> 100 µM
same,GI50,[15],3.47 µM
same,CC50,[15]; [20],> 100 µM
same,TGI,[15]; read-out: pTGI,> 100 µM
same,GI50,[16],3.31 µM
same,CC50,[16]; [20],> 100 µM
same,TGI,[16]; read-out: pTGI,> 100 µM
same,GI50,[17],1.74 µM
same,CC50,[17]; [20],6.31 µM
same,TGI,[17]; read-out: pTGI (converted),3.31 µM
same,GI50,[18],9.33 µM
same,CC50,[18]; [20],> 100 µM
same,TGI,[18]; read-out: pTGI,> 100 µM
same,GI50,[19],4.17 µM
same,CC50,[19]; [20],> 100 µM
same,TGI,[19]; read-out: pTGI,> 100 µM
